From ChEMBL document CHEMBL1817604, “Synthesis and biological evaluation of 1-(4'-Indolyl and 6'-Quinolinyl) indoles as a new class of potent anticancer agents” (Eur J Med Chem, 2011)

Key:
[1] = Antiproliferative activity against human KB-VIN10 cells over-expressing P-gp 170/MDR1 after 72 hrs by methylene blue assay; type: functional, cell-based; settings: KB-VIN10, 72 h
How it was run: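 KB-VIN10 is a P-gp 170/MDR1-overexpressing subline derived from KB by continuous exposure to rising vincristine. It is maintained in growth medium with 10 nM vincristine. Log-phase cells seeded at 5000 cells/mL/well in 24-well plates before compound exposure.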

[2] = tested on: NCI-H460; test: Antiproliferative activity against human H460 cells after 72 hrs by methylene blue assay; type: functional, cell-based; settings: NCI-H460, 72 h
How it was run: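 Log-phase cells seeded at 5000 cells/mL/well in 24-well plates, then exposed to compound.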

[3] = tested on: HT-29; test: Antiproliferative activity against human HT-29 cells after 72 hrs by methylene blue assay; type: functional, cell-based; settings: HT-29, 72 h
How it was run: (§1)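 Lines kept in RPMI-1640 with 5% fetal bovine serum. Log-phase cells seeded at 5000 cells/mL/well in 24-well plates, then exposed to compound.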

[4] = tested on: MKN-45; test: Antiproliferative activity against human MKN45 cells after 72 hrs by methylene blue assay; type: functional, cell-based; settings: MKN-45, 72 h; how it was run: as §1
[5] = tested on: KB; test: Antiproliferative activity against human KB cells after 72 hrs by methylene blue assay; type: functional, cell-based; how it was run: as §1
[6] = organism: Bos taurus; test: Displacement of [3H]colchicine from biotin-labeled bovine brain tubulin at 5 uM after 2 hrs by liquid scintillation counter
[7] = Inhibition of bovine brain tubulin polymerization after 30 mins by turbidimetry analysis
[8] = Inhibition of tubulin polymerization
How it was run: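 Bovine brain MAP-rich tubulin, 4 mg/mL in 100 mM PIPES (pH 6.9), 2 mM MgCl₂, 1 mM GTP, […] per well, with test compound or 2% (v/v) DMSO control. Turbidity read at 350 nm, 37 °C, every 30 s for 30 min.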

| Structure (SMILES) | IC50 [1] [nM] | IC50 [2] [nM] | IC50 [3] [nM] | IC50 [4] [nM] | IC50 [5] [nM] | Activity [6] [%] | IC50 [7] [nM] | IC50 [8] [nM] |
| --- | --- | --- | --- | --- | --- | --- | --- | --- |
| COc1cc2c(ccn2-c2cccc3ncccc23)c(OC)c1OC | 535 | 955 | 921 | 682 | 900 |  |  |  |
| COc1cc2c(ccn2-c2ccc3c(ccn3C)c2)c(OC)c1OC | 53 | 76 | 74 | 40 | 73 | 65 | 2700 |  |
| COc1cc2c(ccn2-c2ccc(N(C)C)cc2)c(OC)c1OC | 63 | 172 | 148 | 105 | 148 |  |  |  |
| COc1ccc2nc(-n3ccc4c(OC)c(OC)c(OC)cc43)ccc2c1 | 9110 | 6170 | 3650 | 11500 | 7370 |  |  |  |
| COc1ccc2ccc3cc(OC)c(OC)c(OC)c3c2c1 |  |  |  |  |  |  |  | > 40000 |
| COc1cc2c(c(OC)c1OC)-c1ccc(OC)c(=O)cc1[C@@H](NC(C)=O)CC2 [COLCHICINE] | 121 |  | 15 | 12 | 10 |  |  |  |
| COc1ccc(/C=C\c2cc(OC)c(OC)c(OC)c2)cc1O [COMBRETASTATIN A4] | 0.7 | 2.3 | 94 | 4.8 | 2 | 97 |  |  |
| COc1cc2c(ccn2-c2cccc3c2ccn3C)c(OC)c1OC | 25 | 49 | 44 | 40 | 32 | 83 | 1700 |  |
| COc1cc2c(ccn2-c2ccc3ncncc3c2)c(OC)c1OC | 3450 | 7520 | 8140 | 4310 | 7950 |  |  |  |
| COc1ccc(-n2ccc3c(OC)c(OC)c(OC)cc32)c(N)c1 | 50 | 96 | 101 | 49 | 102 | 44 | 4700 |  |
| COc1ccc2c(-n3ccc4c(OC)c(OC)c(OC)cc43)cn(C)c2c1 | 40 | 81 | 81 | 59 | 85 |  |  |  |
| COc1cc2c(ccn2-c2ccc3occc3c2)c(OC)c1OC | 265 | 690 | 646 | 322 | 537 |  |  |  |
| COc1cc2c(ccn2-c2ccnc3ccccc23)c(OC)c1OC | 130 | 318 | 329 | 197 | 216 |  |  |  |
| COc1ccc(-n2ccc3c(OC)c(OC)c(OC)cc32)cc1 | 135 | 198 | 179 | 145 | 186 |  |  |  |
| COc1cc2c(ccn2-c2ccc3ncccc3c2)c(OC)c1OC | 11 | 31 | 34 | 24 | 18 | 72 | 2700 |  |
| COc1ccc(-n2ccc3c(OC)c(OC)c(OC)cc32)cc1O | 68 | 737 | 6400 | 5900 | 131 |  |  |  |
| COc1ccc(-n2ccc3c(OC)c(OC)c(OC)cc32)cc1N | 1380 | 2390 | 4150 | 1540 | 3250 |  |  |  |
